Measurements gathered from unrelated publications.
Compare with care: the assays were run in different laboratories.
KMT5A: N-lysine methyltransferase KMT5A (KMT5A, Homo sapiens, UniProt Q9NQR1)
PRKCB: Protein kinase C beta type (PRKCB, Homo sapiens, UniProt P05771)
CCKAR: Cholecystokinin receptor type A (CCKAR, Homo sapiens, UniProt P32238)
LATS1: Serine/threonine-protein kinase LATS1 (LATS1, Homo sapiens, UniProt O95835)
ADRA2A: Alpha-2A adrenergic receptor (ADRA2A, Homo sapiens, UniProt P08913)

SMILES | target | effect on | action | technique | cells | concentration | inhibition [%]
O=C(O[C@@H]1Cc2c(O)cc(O)cc2O[C@@H]1c1cc(O)c(=O)c2c(O)c(O)cc([C@H]3Oc4cc(O)cc(O)c4C[C@H]3OC(=O)c3cc(O)c(O)c(O)c3)c2c1)c1cc(O)c(O)c(O)c1 | KMT5A | cell-free assay | – | – | – | 10 µM | 26
CCCS(=O)(=O)Nc1ccc(F)c(C(=O)c2c[nH]c3ncc(-c4ccc(Cl)cc4)cc23)c1F | PRKCB | enzyme activity | inhibitor | – | – | 1 µM | < 20
O=C1N=C(N2CCCCN2)S/C1=C\c1ccc(F)cc1O | CCKAR | ligand displacement | – | radioligand | – | 10 µM | 10
CCCCC(CC)CNC(=N)NC(=N)NCCCCCCNC(=N)NC(=N)NCC(CC)CCCC (stereo not drawn) | KMT5A | cell-free assay | – | – | – | 10 µM | 34
Cn1cncc1C1=CN(c2ncnc3[nH]cnc23)CCS1 | LATS1 | enzyme activity | inhibitor | radiometric | – | 50 nM | 35
O=C(O)c1ncccc1O | Neutrophil collagenase (MMP8, Homo sapiens, UniProt P22894) | enzyme activity | inhibitor | fluorescence | – | 1 mM | ~50
COc1cc(-c2cc(-c3ccc(N4CCNCC4)cc3)cnc2C)cc(OC)c1OC | LATS1 | enzyme activity | inhibitor | – | – | 0.1 µM | 4
O=C(c1ccc(Cl)cc1)N(Cc1ccccc1)C1CCCCC1 | CCKAR | cell-free assay | – | – | – | 10 µM | -9.6
COc1cc(NC(C)CCCN)c2ncccc2c1 (stereo not drawn) | KMT5A | cell-free assay | – | – | – | 10 µM | 28
O=C(c1ccc(F)cc1)N(Cc1ccccc1)C1CCCCC1 | ADRA2A | cell-free assay | – | – | – | 10 µM | 13
COc1cc(-c2cc(-c3ccc(N4CCNCC4)cc3)cnc2N)cc(OC)c1OC | Tyrosine-protein kinase ABL1 (ABL1, Homo sapiens, UniProt P00519, T315I) | enzyme activity | inhibitor | – | – | 1 µM | 57
COc1cc(NC(C)=O)c(Cl)cc1C(=O)Nc1nccs1 | CCKAR | cell-free assay | – | – | – | 10 µM | -9.3
CN(C)c1ccc2nc3ccc(=[N+](C)C)cc-3sc2c1 | KMT5A | cell-free assay | – | – | – | 10 µM | 43
Cc1ccc(Nc2nccc(N(C)c3ccc4c(C)n(C)nc4c3)n2)cc1S(N)(=O)=O | PRKCB | enzyme activity | inhibitor | – | – | 10 µM | 5
O=c1c(O)cccc2c([C@H]3Oc4cc(O)cc(O)c4C[C@H]3O)cc(O)c(O)c12 | KMT5A | cell-free assay | – | – | – | 10 µM | 3
CCN1CCN(Cc2ccc(NC(=O)c3ccc(C)c(/C=C/c4cnc5[nH]ccc5c4OC)c3)cc2C(F)(F)F)CC1 | Serine/threonine-protein kinase greatwall (MASTL, Homo sapiens, UniProt Q96GX5) | target engagement in cells | inhibitor | chemoproteomics | A-375 | 5 µM | -18.6
CCN(CC)CCNC(=O)c1c(C)[nH]c(/C=C2\C(=O)Nc3ccc(F)cc32)c1C | cAMP-dependent protein kinase catalytic subunit alpha (PRKACA, Bos taurus, UniProt P00517) | enzyme activity | inhibitor | – | – | 0.3 µM | 0
O=C(O[C@@H]1Cc2c(O)cc(O)cc2O[C@@H]1c1cc(O)c(O)c(O)c1-c1c([C@H]2Oc3cc(O)cc(O)c3C[C@H]2O)cc(O)c(O)c1O)c1cc(O)c(O)c(O)c1 | KMT5A | cell-free assay | – | – | – | 10 µM | 17
CCN1CCN(Cc2ccc(NC(=O)c3ccc(C)c(Oc4ccnc5[nH]ccc45)c3)cc2C(F)(F)F)CC1 | Receptor-interacting serine/threonine-protein kinase 4 (RIPK4, Homo sapiens, UniProt P57078) | target engagement in cells | inhibitor | chemoproteomics | A-375 | 5 µM | -11.6
COC(=O)/C=C\C(=O)Nc1cc2ccc(O)cc2oc1=O | Histone acetyltransferase p300 (EP300, Homo sapiens, UniProt Q09472) | enzyme activity | inhibitor | radiometric | – | 50 µM | > 90
COc1ccc(C(=O)c2coc3c2C(=O)C(=O)C=C3)cc1 | Peptide deformylase, mitochondrial (Homo sapiens, UniProt Q9HBH1) | enzyme activity | inhibitor | – | – | 100 µM | ≥ 100
Cc1ccc(CNC(=O)[C@H](CCc2ccccc2)NC(=O)[C@H](CCc2ccccc2)NC(=O)[C@H](CCc2ccccc2)NC(=O)c2cnc(C)cn2)cc1 | Plasminogen (PLG, Homo sapiens, UniProt P00747) | enzyme activity | inhibitor | – | – | 100 µM | -20
Oc1cccc(Nc2nc(-c3ccc(F)cc3F)cs2)c1 | ADRA2A | cell-free assay | – | – | – | 10 µM | -22.5
O=C1C=CC(=O)c2c(O)cccc21 | KMT5A | cell-free assay | – | – | – | 10 µM | 19
COc1cc2ncnc(Nc3ccc(Oc4ccccc4)cc3C)c2cc1OC | PRKCB | enzyme activity | inhibitor | – | – | 1 µM | 7
CSCCC(NC=O)C(=O)NC(C)C(=O)O (stereo not drawn) | KMT5A | cell-free assay | – | – | – | 10 µM | 33
CN(C)C1CCN(CC#Cc2nn(C3CCCC3)c3nc(NCc4ccccc4)ncc23)C1 (stereo not drawn) | Dual specificity mitogen-activated protein kinase kinase 6 (MAP2K6, Homo sapiens, UniProt P52564) | enzyme activity | inhibitor | FRET | – | 10 µM | 8
